In ChEMBL document CHEMBL4513216, “Probing the Open Global Health Chemical Diversity Library for Multistage-Active Starting Points for Next-Generation Antimalarials” (ACS Infect Dis, 2020):

Assay: Toxicity liver stage against HepG2, at 10uM
Assay type: cell-based
Parameters: test concentration 10 uM, cell line HepG2-A16-CD81EGFP
Settings: human, HepG2-A16-CD81EGFP cells; read-out: INHIBITION
In short: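 Uninfected HepG2-A16-CD81EGFP cells, 3 × 10^3 per well, 1536-well, plated on prespotted compound at 10 μM final, parasite-free screening media added to match infected plates; puromycin 10 μM positive, DMSO 0.5% negative; run in parallel with 48 h PbLuc assay at 37 °C, 5% CO2; viability by CellTiter-Glo luminescence, normalized to controls.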

SMILES	cytotoxicity at 10 µM
CNc1cc(C2CCCN2C(=O)c2ccc(=O)[nH]n2)ccn1 (configuration not stated)	-5.04%
Fc1ccc(OCc2nnc([C@H]3CCN(Cc4ccccn4)C3)o2)cc1	0.413%
c1c(CN2CCCCC2)nc2n1CCN(CC1CC1)C2	-113%
O=C(O)c1ccc(CN2CCC(c3ccnc4ccnn34)CC2)cc1	-29.9%
O=C(CC1CCCO1)NCCCC(=O)Nc1ccc(Cl)cc1 (configuration not stated)	2.91%
Cn1nnc2c1CCN(C(=O)C1CC1)C2COCCN1CCCC1 (configuration not stated)	8.33%
c1cc(CN2CCC3(CCOCC3COCC3CC3)CC2)ccn1 (configuration not stated)	-9.52%
COc1cc(NC(=O)N2CCCC2c2ccco2)cc(OC)c1 (configuration not stated)	4.65%
COc1ccc(F)cc1CN1CCN(Cc2nccn2C)C(C)C1 (configuration not stated)	2.01%
Cc1nc(C)n(CC2CCCN2CC(=O)NCCc2ccccc2)n1 (configuration not stated)	-16.5%
COCC(=O)N1CCCC1c1nc(C)c2c(n1)N(CC(C)C)C(=O)CC2 (configuration not stated)	1.6%
Cc1nnc(-c2cccc(C#N)c2)n1C1CCCN(C(C)C)C1=O (configuration not stated)	-6.74%
COCc1cn(C2CCN(CCC(C)c3ccccc3)CC2)nn1 (configuration not stated)	6.39%
CC(=O)c1ccc(NC(=O)c2ccc3c(c2)C2(CCCCC2)CN3)cc1	-108%
CCN(CC)c1ncc(CNCC2CCCn3ccnc32)s1 (configuration not stated)	-29.9%
O=C(NCCN1CCOCC1)c1scnc1Cl	-2.09%
COCCN(CCc1ccccc1)Cc1nc2c(cnn2C)c(=O)[nH]1	-7.57%
c1ccc(CN2CCC(NCCSc3ncn[nH]3)C2)cc1 (configuration not stated)	-2.76%
CC(NC(=O)CN1CCCC1=O)c1ccc(Cl)s1 (configuration not stated)	-6.45%
Cc1cccc(-c2noc([C@@H]3Cc4nc[nH]c4CN3)n2)c1	0.442%
CC(=O)c1cccc(NC(=O)CN2CCCCC2C2OCCO2)c1 (configuration not stated)	-10.5%

SMILES	cytotoxicity at 10 µM
CN(Cc1ccco1)C(=O)NCc1ccnc(SC(C)(C)C)c1	14.4%
CC(NC(=O)N(C)Cc1ccsc1)c1ccc2c(c1)CCC(=O)N2 (configuration not stated)	-7.23%
COCC1CC2(CCN(C(C)=O)CC2)CN1Cc1csc(C)n1 (configuration not stated)	9.19%
O=C(O)c1c(-c2cccnc2)ncc2c1CCN(CC1CCOC1)C2 (configuration not stated)	-2.55%
c1csc(C2(NCc3csc(C4CC4)n3)CCCC2)n1	-3.75%
CN(Cc1nncn1C)c1nccc(C2CCCC2)n1	-1.14%
Cn1ncc2c(N3CCCC(C)(O)C3)nc(-c3cccnc3)nc21 (configuration not stated)	9.98%
Cc1ccc(C(=O)NC(CN2CCCC2=O)c2ccccc2)cn1 (configuration not stated)	-4.6%
COCC(Nc1ncnc2sc(C(=O)O)c(C)c12)c1ccnn1C (configuration not stated)	-18.7%
CCC1=N[C@@]2(CC[C@@H]3CN(S(=O)(=O)N(C)C)C[C@@H]32)C(=O)N1CC(C)C	10.3%
CN(C)S(=O)(=O)N1CC[C@]2(O)CCN(CCCc3cccnc3)C[C@@H]2C1	-6.55%
c1ccn2cc(CN3CCCC(c4ccn[nH]4)C3)nc2c1 (configuration not stated)	6.76%
CC(=O)N1CC[C@@]2(C(=O)Nc3ccccc3)CCN(S(C)(=O)=O)CC[C@@H]12	2.96%
CCN(Cc1cnn(CC)c1)C(=O)Cn1c(=O)c(C)nc2ccccc21	0.791%
CCCc1nc(CN2CCCCC2Cn2cncn2)cs1 (configuration not stated)	-5.61%
CC(C)(C)OC(=O)NCC(=O)NCc1ccc(Cl)s1	-11.3%
O=C(CCn1cncn1)N1CCCC1c1noc(C2CC2)n1 (configuration not stated)	-23.3%
CC(C)(C)CC(=O)N[C@@H]1CO[C@H](CNC(=O)c2ccncc2)[C@H]1O	-3.81%
CC(C)(C)c1nccc(N2CCC(OCCN3CCCCC3)C2)n1 (configuration not stated)	-53.7%
CCCC(=O)NCC(=O)Nc1cc(F)ccc1SCC(F)F	10.8%
CCN1CCC(CNCc2cc(C)ccc2OC)C1 (configuration not stated)	17.4%

SMILES	cytotoxicity at 10 µM
Cc1cccnc1NC(=O)C1(n2cnnn2)CCCCC1	-2.43%
CC(C)c1cc(C(=O)N(Cc2ccncc2)CC2CCCO2)no1 (configuration not stated)	15.6%
CCc1nc(CN(C)C2CCN(CCc3ccncc3)C2)no1 (configuration not stated)	-20.2%
Fc1cccc(-c2nccnc2C2CCCNC2)c1 (configuration not stated)	-16.5%
Cc1cnn(CC2CCCCN2C(=O)Cc2c(C)noc2C)c1 (configuration not stated)	-0.807%
Cc1cc(CN(Cc2cccnc2)CC2CCCO2)on1 (configuration not stated)	-7.03%
CCc1cnc(C)nc1NCCN1CCOCC1	-2.66%
CC(C)c1nccn1C1CCCN(C(=O)CCNS(C)(=O)=O)C1 (configuration not stated)	-3.71%
N[C@@H](Cc1ccccc1)c1nnc(S(=O)(=O)Cc2ccccc2)o1	13.3%
CC(CN1CCOCC1)NC(=O)N1CCCC1 (configuration not stated)	0.651%
Cc1ccccc1Cc1nc(CSc2nnc(N)n2C)no1	5.26%
CCn1nc(C)c2nc(C(C)C)nc(NCCc3ccc(O)cc3)c21	18.1%
O=C(NC1CC1)N1CC[C@H]2[C@H]1CCN2c1ncccn1	3.08%
CCc1c(O)n(C(C)CC)c(SCC(=O)c2ccccc2)nc1=O (configuration not stated)	-2.11%
Cc1ncc(-c2ccnc(SCCN(C)C)n2)c(-c2ccco2)n1	-7.25%
COC(=O)c1cc(NC(=O)CCc2cscn2)ccc1C	-0.172%
CCc1ncnc2c1CCN(S(=O)(=O)c1ccccc1)CC2	-96.8%
CCN(CCc1ccccc1)Cn1nc(C)c2c(C)onc2c1=O	-5.18%
NC(=O)NCC(=O)N1CCC2(CC1)c1ccccc1CC2O (configuration not stated)	4.22%
Cc1nn(C)cc1S(=O)(=O)NCC(c1ccccc1)N1CCCCCC1 (configuration not stated)	-13.6%
c1ccc(-c2nc(CN3CCOC(Cn4cccn4)C3)co2)cc1 (configuration not stated)	0.724%

SMILES	cytotoxicity at 10 µM
CCCN1Cc2ccccc2CC1C(=O)NC (configuration not stated)	-5.74%
O=C(O)[C@]12CCCN(Cc3ccccn3)[C@@H]1CCN(c1cnccn1)C2	2.12%
Cc1ccc(-c2nc(CN3CCOC(Cn4cncn4)C3)cs2)o1 (configuration not stated)	4.5%
CCOc1cc(C(=O)N(C)C)ccc1NC(=O)c1ccsc1	-0.587%
CN1CCC(Oc2ccc(NC(=O)c3ccccc3)cc2)CC1	-5.13%
Cc1cnn(C2CN(c3nc(C)cc(N(C)C)n3)C2)c1	-5.12%
Cc1ccc2oc(=O)n(CC(=O)N3CCC4(CC3)CN(C)C(=O)O4)c2c1	-13.8%
CC(C)(C)C(O)CN1CCN(CC(=O)NC2CCOCC2)CC1 (configuration not stated)	-8.06%
CC(C)Cc1nc(OCC(=O)O)c(C#N)c2c1CCCC2	-6.14%
COc1ccccc1N1CCN(C(=O)CCCS(N)(=O)=O)C(C)C1 (configuration not stated)	6.15%
Cc1nn(C)c(C)c1NC(=O)Nc1cccnc1N1CCCC1	7.31%
CN(C)C1CCN(C(=O)C2SCCc3ccccc32)CC1 (configuration not stated)	-4.67%
Cc1ccccc1-n1cc(-c2ccnc(N3CCCC(CN)C3)n2)cn1 (configuration not stated)	1.34%
CN(C)C1COC2(CCN(C(=O)c3cccc(Cl)c3)CC2)C1 (configuration not stated)	-7.81%
Cn1cnc(S(=O)(=O)N2CC3(CCN(c4ccccc4)C3)C2)c1	-91.7%
Cc1ccccc1NS(=O)(=O)c1cc2c(c(C(=O)O)c1)OCCO2	-11.7%
Cc1cc(-c2nc(-c3c(C)ncc4c3CCNC4)no2)nc(C)n1	4.43%
Cc1nc([C@@H]2C[C@@H]3CCN(Cc4cnn(C)c4)C[C@H]3O2)sc1C	-3.49%
COc1ccc(N2CCC(NC(=O)c3ccc(C#N)cc3)CC2)cc1	-14.7%
